Measurements from publication PMC5634614 (Molecular imaging and biology : MIB : the official …, 2017).
Read-outs that look alike come from different tables or passages of the source. One block for each molecule: values may come before it.

Assays:
[1] = target: C6-2B mitochondria (rat glioma); conditions: C6-2B mitochondria (rat glioma) with [3H]PK11195; ref [28]; cited from earlier work
TSPO [2] = target: T1, TSPO (Rattus norvegicus, UniProt P16257); conditions: ref [18], [19], cited from earlier work
TSPO [3] = target: T1, TSPO; conditions: n = 5, prior study, ref [18], [19], cited from earlier work
Plasma protein binding = type: in vitro ADME
[4] = target: mitochondrial TSPO (mTSPO) (Mus musculus, UniProt P50637); experiment: 2D 1H-15N HSQC NMR titration of TSPO with ligands; type: binding; conditions: 5.0 mM ligand, 0.2 mM TSPO in DPC
How it was run: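 15N-labeled mitochondrial TSPO was expressed in E. coli BL21(DE3) in M9 minimal medium, then solubilized and purified in DPC detergent. 2D 1H-15N HSQC spectra were recorded with and without ligand (5.0 mM) on an 800-MHz spectrometer at 42 °C. Samples held 0.2 mM TSPO in ~2 % (w/v) DPC, 25 mM MES pH 6.0 and 100 mM NaCl.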

TSPO [5] = target: T1, TSPO; experiment: Radioligand displacement of [3H]PK11195 in C6 glioma cell lysate; type: binding; conditions: for TSPO binding affinity, fold greater than 1 (DPA-714): relative to 1 (DPA-714); for TSPO binding affinity, fold greater than 2 (VUIIS1008): relative to 2

Structure (SMILES): CCC(C)N(C)C(=O)c1cc2ccccc2c(-c2ccccc2Cl)n1 (stereo not shown) [[^3H]PK11195]
Kd [1]: 5.73 ± 2.38 nM

Structure (SMILES): CCc1cc(CC)n2nc(-c3ccc(OCC[18F])cc3)c(CC(=O)N(CC)CC)c2n1 [[^18F]VUIIS1008, 2-(5,7-diethyl-2-(4-(2-[(18)F]fluoroethoxy)phenyl)pyrazolo[1,5-a]pyrimidin-3-yl)-N,N-diethylacetamide]
enhancement in TSPO affinity compared to 1 (TSPO [2]; prior studies): 36 fold | VT (total distribution volume from kinetic parameters) (TSPO [3]; brain): 4.210 ± 1.612 | k1 (TSPO [3]; brain): 0.881 ±0.392 | k1/k2 (TSPO [3]; brain): 0.855 ± 0.325 | k2 (TSPO [3]; brain): 2.078 ± 1.666 | k3 (TSPO [3]; brain): 0.172 ± 0.070 | k3/k4 (binding potential, BPND) (TSPO [3]; brain): 4.435 ± 1.387 | k4 (TSPO [3]; brain): 0.037 ± 0.004 | VT (total distribution volume from kinetic parameters) (TSPO [3]; tumor): 25.224 ± 10.035 | k1 (TSPO [3]; tumor): 0.709 ± 0.306 | k1/k2 (TSPO [3]; tumor): 1.902 ± 0.816 | k2 (TSPO [3]; tumor): 0.442 ± 0.101 | k3 (TSPO [3]; tumor): 0.113 ±0.013 | k3/k4 (binding potential, BPND) (TSPO [3]; tumor): 12.634 ± 1.406 | k4 (TSPO [3]; tumor): 0.009 ± 0.002

Structure (SMILES): CCc1cc(CC)n2nc(-c3ccc(OCCF)cc3)c(CC(=O)N(CC)CC)c2n1 [VUIIS1008]
IC50 (TSPO [2]; previously reported): 0.3 nM

unbound fraction compared with DPA-714 (Plasma protein binding): lower unbound fraction than DPA-714 | unbound fraction, difference compared with 3A (Plasma protein binding): 0.54% | IC50 (TSPO [5]): 0.0194 nM | Ki (TSPO [5]): 0.00947 nM | TSPO binding affinity, fold greater than 1 (DPA-714) (TSPO [5]): 500 fold | TSPO binding affinity, fold greater than 1 (DPA-714) (TSPO [5]; listed as VUIIS1009B): approximately 500 fold | TSPO binding affinity, fold greater than 2 (VUIIS1008) (TSPO [5]): 20 fold
Structure (SMILES): CCc1cc(C)n2nc(-c3ccc(OCCF)cc3)c(CC(=O)N(CC)CC)c2n1 [3B, N,N-diethyl-2-(5-ethyl-2-(4-(2-fluoroethoxy)phenyl)-7-methylpyrazolo[1,5-a]pyrimidin-3-yl)acetamide]
saturation of ligand-bound state of TSPO (HSQC) [4]: completely saturated the ligand-bound state

unbound fraction compared with DPA-714 (Plasma protein binding): lower unbound fraction than DPA-714 | IC50 (TSPO [5]): 0.0144 nM | Ki (TSPO [5]): 0.00704 nM | TSPO binding affinity, fold greater than 1 (DPA-714) (TSPO [5]): 500 fold | TSPO binding affinity, fold greater than 1 (DPA-714) (TSPO [5]; listed as VUIIS1009A): approximately 500 fold | TSPO binding affinity, fold greater than 2 (VUIIS1008) (TSPO [5]): 20 fold
Structure (SMILES): CCc1cc(C)nc2c(CC(=O)N(CC)CC)c(-c3ccc(OCCF)cc3)nn12 [3A, N,N-diethyl-2-(7-ethyl-2-(4-(2-fluoroethoxy)-phenyl)-5-methylpyrazolo[1,5-a]pyrimidin-3-yl)acetamide]
